pEC50, pIC50, pKi: −log10 of the molar value. The source made the active and inactive calls. The calls are words filed in the database; no cut-off is given here.
Legend:
[1] = target: T1, D(4) dopamine receptor (Homo sapiens) (UniProt P21917); test: Agonist activity at D4R (unknown origin) expressed in human HEK293T cells assessed as Gi protein activation measured after 2.5 mins by BRET assay relative to control; type: functional, cell-based
T1 sequence (whole entry): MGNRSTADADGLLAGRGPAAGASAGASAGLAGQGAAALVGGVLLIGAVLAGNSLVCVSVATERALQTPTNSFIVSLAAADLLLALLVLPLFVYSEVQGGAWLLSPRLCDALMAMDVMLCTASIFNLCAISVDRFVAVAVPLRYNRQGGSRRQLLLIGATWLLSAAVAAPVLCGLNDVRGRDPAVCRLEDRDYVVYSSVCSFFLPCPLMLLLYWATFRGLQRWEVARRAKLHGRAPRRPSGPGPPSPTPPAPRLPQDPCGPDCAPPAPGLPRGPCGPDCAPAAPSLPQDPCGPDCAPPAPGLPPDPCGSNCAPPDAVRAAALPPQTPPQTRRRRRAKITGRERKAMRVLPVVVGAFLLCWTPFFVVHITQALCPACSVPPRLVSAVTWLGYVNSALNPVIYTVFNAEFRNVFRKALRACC
Method in brief: (§1)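 Transiently transfected HEK293T cells (15 μg plasmid cDNA, polyethyleneimine, 6 h, assayed after 48 h). Gαi1 or GαoA fused to RLuc8 and Gγ2 to mVenus for G protein activation; D4 receptor fused to RLuc8 and β-arrestin to mVenus for recruitment. About 2×10^5 cells/well in PBS with 0.1% glucose and 200 μM Na bisulfite. Coelenterazine H 5 μM. Read 530/485 nm; RLuc8-only background subtracted.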

GSC#83 [2] = test: Cytotoxicity against human GSC#83 cells assessed as reduction in cell viability at 10 uM incubated for 24 hrs by MTS assay; type: functional, cell-based
Method in brief: (§2)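 Cells seeded at 5,000/well and grown to 80% confluence: T98 and U251 in EMEM with 10% serum; GSC#83 as spheres in serum-free DMEM/F12 with EGF and bFGF. Treated 24 h at 5–50 μM in DMSO, with a DMSO vehicle control. MTS reagent added and formazan absorbance read at 490 nm. n = 6; two-way ANOVA.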

D(4) dopamine receptor [3] = target: T2, D(4) dopamine receptor (Homo sapiens, UniProt P21917); test: Antagonist activity at D4R (unknown origin) expressed in human HEK293T cells assessed as inhibition of dopamine-induced G0 protein activation pretreated for 10 mins followed by dopamine addition and measured after 2.5 mins by BRET assay; type: functional, cell-based
T2 sequence (P21917 whole entry): T1 sequence (whole entry)

GSC#83 [4] = test: Cytotoxicity against human GSC#83 cells assessed as reduction in cell viability at 5 to 50 uM incubated for 24 hrs by MTS assay; type: functional, cell-based; settings: dose 5-50 µM; method in brief: as §2
T98G [5] = test: Cytotoxicity against human T98G cells assessed as reduction in cell viability at 5 to 50 uM incubated for 24 hrs by MTS assay; type: functional, cell-based; settings: dose 5-50 µM; method in brief: as §2
D(4) dopamine receptor [6] = target: T2, D(4) dopamine receptor; test: Agonist activity at D4R (unknown origin) expressed in human HEK293T cells assessed as beta arrestin-2 recruitment measured after 2.5 mins by BRET assay; type: functional, cell-based
Method in brief: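 HEK293T cells transiently co-transfected with D4 receptor–RLuc8 and β-arrestin–mVenus using PEI, then harvested after 48 h. Cells were resuspended in PBS with 0.1% glucose and 200 μM Na bisulfite, at about 2×10^5 cells/well. Coelenterazine H (5 μM) was added, and ligands 2 min later. Emission was read at 485 and 530 nm 2.5 min after ligand. Net BRET was taken after subtracting the RLuc8-alone background; dose–response curves were fitted.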

D(4) dopamine receptor [7] = target: T2, D(4) dopamine receptor; test: Antagonist activity at D4R (unknown origin) expressed in human HEK293T cells assessed as inhibition of dopamine-induced Gi protein activation pretreated for 10 mins followed by dopamine addition and measured after 2.5 mins by BRET assay; type: functional, cell-based
D(3) dopamine receptor = D(3) dopamine receptor (Homo sapiens, UniProt P35462); test: Displacement of [3H]N-methylspiperone from human D3R receptor expressed in HEK293T cell membrane incubated for 1 hr by MicroBeta scintillation counting method; type: cell membranes
Method in brief: (§3)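 Membranes from stably transfected HEK293 cells (hD2L, hD3 or hD4.4), 20 μg (D2, D3) or 30 μg (D4) protein/well. Incubated 1 h at room temperature in EBSS binding buffer, pH 7.4, with 0.4 nM [3H]N-methylspiperone and 10 half-log dilutions in triplicate. 10 μM (+)-butaclamol defines nonspecific binding. GF filtration, scintillation counting. Ki by Cheng–Prusoff from ≥3 experiments; selectivity is the Ki ratio.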

D(2) dopamine receptor = D(2) dopamine receptor (Homo sapiens, UniProt P14416); test: Displacement of [3H]N-methylspiperone from human D2L receptor expressed in HEK293T cell membrane incubated for 1 hr by MicroBeta scintillation counting method; type: cell membranes
Method in brief: as §3, with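 “counting.” for “counting. Ki by Cheng–Prusoff from ≥3 experiments; selectivity is the Ki ratio.”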

U-251 [8] = test: Cytotoxicity against human U-251 cells assessed as reduction in cell viability at 5 to 50 uM incubated for 24 hrs by MTS assay; type: functional, cell-based; settings: dose 5-50 µM; method in brief: as §2
D(4) dopamine receptor [9] = target: T2, D(4) dopamine receptor; test: Displacement of [3H]7-OH-DPAT from human D4.4 receptor expressed in HEK293T cell membrane incubated for 1.5 hrs by MicroBeta scintillation counting method; type: cell membranes
Method in brief: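 Fresh membranes from HEK293 cells stably expressing hD4.4 (about 50–60 μg protein/well) in 50 mM Tris, 10 mM MgCl2, 1 mM EDTA, pH 7.4. Radioligand was 3 nM final; incubation 1.5 h at room temperature. Nonspecific binding was set with 10 μM (+)-butaclamol; DMSO was 3% final. Ten half-log dilutions were run in triplicate, then filtered. Ki came from IC50 by Cheng–Prusoff, from at least three independent experiments.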

U-251 [10] = test: Cytotoxicity against human U-251 cells assessed as reduction in cell viability at 10 uM incubated for 24 hrs by MTS assay; type: functional, cell-based; method in brief: as §2
[11] = Selectivity ratio of Ki for displacement of [3H]N-methylspiperone from human D2L receptor expressed in HEK293T cell membrane to Ki for displacement of [3H]N-methylspiperone from human D4.4 receptor expressed in HEK293T cell membrane
[12] = target: T1, D(4) dopamine receptor (Homo sapiens); test: Agonist activity at D4R (unknown origin) expressed in human HEK293T cells assessed as beta arrestin-2 recruitment measured after 2.5 mins by BRET assay relative to control; type: functional, cell-based; method in brief: as §1
D(4) dopamine receptor [13] = target: T2, D(4) dopamine receptor; test: Antagonist activity at D4R (unknown origin) expressed in human HEK293T cells assessed as inhibition of dopamine-induced beta arrestin-2 recruitment pretreated for 10 mins followed by dopamine addition and measured after 2.5 mins by BRET assay; type: functional, cell-based
T98G [14] = test: Cytotoxicity against human T98G cells assessed as reduction in cell viability at 10 uM incubated for 24 hrs by MTS assay; type: functional, cell-based; method in brief: as §2
[15] = Selectivity ratio of Ki for displacement of [3H]N-methylspiperone from human D3R expressed in HEK293T cell membrane to Ki for displacement of [3H]N-methylspiperone from human D4.4 receptor expressed in HEK293T cell membrane
D(4) dopamine receptor [16] = target: T2, D(4) dopamine receptor; test: Displacement of [3H]N-methylspiperone from human D4.4 receptor expressed in HEK293T cell membrane incubated for 1 hr by MicroBeta scintillation counting method; type: cell membranes
[17] = target: T1, D(4) dopamine receptor (Homo sapiens); test: Agonist activity at D4R (unknown origin) expressed in human HEK293T cells assessed as G0 protein activation measured after 2.5 mins by BRET assay relative to control; type: functional, cell-based; method in brief: as §1
D(4) dopamine receptor [18] = target: T2, D(4) dopamine receptor; test: Partial agonist activity at D4R (unknown origin) expressed in human HEK293T cells assessed as G0 protein activation measured after 2.5 mins by BRET assay; type: functional, cell-based; method in brief: as §1
[19] = target: T1, D(4) dopamine receptor (Homo sapiens); test: Partial agonist activity at D4R (unknown origin) expressed in human HEK293T cells assessed as Gi protein activation measured after 2.5 mins by BRET assay relative to control; type: functional, cell-based; method in brief: as §1
D(4) dopamine receptor [20] = target: T2, D(4) dopamine receptor; test: Partial agonist activity at D4R (unknown origin) expressed in human HEK293T cells assessed as Gi protein activation measured after 2.5 mins by BRET assay; type: functional, cell-based; method in brief: as §1
[21] = target: T1, D(4) dopamine receptor (Homo sapiens); test: Partial agonist activity at D4R (unknown origin) expressed in human HEK293T cells assessed as G0 protein activation measured after 2.5 mins by BRET assay relative to control; type: functional, cell-based; settings: filed as partial agonist; method in brief: as §1

D(3) dopamine receptor, sequence (P35462 whole entry): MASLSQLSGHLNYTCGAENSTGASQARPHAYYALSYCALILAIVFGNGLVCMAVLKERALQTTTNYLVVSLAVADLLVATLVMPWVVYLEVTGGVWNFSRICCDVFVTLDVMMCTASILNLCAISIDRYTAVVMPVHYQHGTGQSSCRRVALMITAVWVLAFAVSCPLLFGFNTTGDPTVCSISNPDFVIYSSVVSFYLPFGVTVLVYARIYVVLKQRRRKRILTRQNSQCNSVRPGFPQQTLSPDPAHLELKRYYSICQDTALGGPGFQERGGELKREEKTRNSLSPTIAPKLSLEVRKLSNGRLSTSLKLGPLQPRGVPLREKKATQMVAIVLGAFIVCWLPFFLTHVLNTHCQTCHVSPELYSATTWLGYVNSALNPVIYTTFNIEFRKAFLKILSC
D(2) dopamine receptor, sequence (P14416 whole entry): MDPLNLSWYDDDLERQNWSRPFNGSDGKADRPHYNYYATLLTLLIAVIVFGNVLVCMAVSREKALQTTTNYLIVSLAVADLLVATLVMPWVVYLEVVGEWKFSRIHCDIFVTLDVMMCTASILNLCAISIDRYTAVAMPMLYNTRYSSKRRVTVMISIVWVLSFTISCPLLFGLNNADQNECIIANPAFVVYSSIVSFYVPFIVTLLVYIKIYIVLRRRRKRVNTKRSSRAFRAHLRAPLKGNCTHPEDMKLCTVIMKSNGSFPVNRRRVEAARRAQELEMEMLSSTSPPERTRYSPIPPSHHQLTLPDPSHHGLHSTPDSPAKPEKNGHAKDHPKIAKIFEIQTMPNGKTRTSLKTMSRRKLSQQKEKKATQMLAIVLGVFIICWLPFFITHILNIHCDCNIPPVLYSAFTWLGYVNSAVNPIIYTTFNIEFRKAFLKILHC

Structure (SMILES) | Emax [1] [%] | Activity (GSC#83 [2]) | pIC50 (D(4) dopamine receptor [3]) | Activity (GSC#83 [4]) | Activity (T98G [5]) | pEC50 (D(4) dopamine receptor [6]) | pIC50 (D(4) dopamine receptor [7]) | pKi (D(3) dopamine receptor) | pKi (D(2) dopamine receptor) | Activity (U-251 [8]) | Activity (U-251 [10]) | Ratio Ki [11] | Emax [12] [%] | pIC50 (D(4) dopamine receptor [13]) | Activity (T98G [14]) | Ratio Ki [15] | pKi (D(4) dopamine receptor [16]) | Emax [17] [%] | also measured
O=C1CCc2ccccc2N1CCCN1CCN(c2ccc(Cl)cc2)CC1 | 0 | Active | 6.42 | Active | Active | 7.29 | 6.60 | 5.61 | 5.26 | Active | Active | 8320 | -43.4 | 4.98 | Active | 3720 | 9.18 | 0 | pKi (D(4) dopamine receptor [9]): 8.83
Cc1ccc(N2CCN(CCCN3C(=O)CCc4ccccc43)CC2)cc1 | 0 |  | 6.48 |  |  | 7.79 | 6.96 | 5.77 | 5.29 |  |  | 5250 | -30.2 | 5.91 |  | 1740 | 9.01 | 0 | 
O=C1CCc2ccccc2N1CCCN1CCN(c2ccccn2)CC1 |  | Active |  | Active | Active |  |  | 5.59 | 5.56 | Active | Active | 1230 | 0 | 7.17 | Active | 1150 | 8.65 |  | pEC50 (D(4) dopamine receptor [18]): 8.07; Emax [19]: 26.6%; pEC50 (D(4) dopamine receptor [20]): 7.91; Emax [21]: 46.2%

Source: ChEMBL document CHEMBL5104176 (J Med Chem, 2022)
